Measured values: ChEMBL document CHEMBL4017526, “Nanomolar Inhibitors of Glycogen Phosphorylase Based on β-d-Glucosaminyl Heterocycles: A Combined Synthetic, Enzyme Kinetic, and Protein Crystallography Study” (J Med Chem, 2017)
Active and inactive are the calls of the source. No cut-off for these calls is given here.

How the values were obtained:
[1] = target: T1, Glycogen phosphorylase, muscle form (Oryctolagus cuniculus, UniProt P00489)
T1 sequence (P00489 whole entry): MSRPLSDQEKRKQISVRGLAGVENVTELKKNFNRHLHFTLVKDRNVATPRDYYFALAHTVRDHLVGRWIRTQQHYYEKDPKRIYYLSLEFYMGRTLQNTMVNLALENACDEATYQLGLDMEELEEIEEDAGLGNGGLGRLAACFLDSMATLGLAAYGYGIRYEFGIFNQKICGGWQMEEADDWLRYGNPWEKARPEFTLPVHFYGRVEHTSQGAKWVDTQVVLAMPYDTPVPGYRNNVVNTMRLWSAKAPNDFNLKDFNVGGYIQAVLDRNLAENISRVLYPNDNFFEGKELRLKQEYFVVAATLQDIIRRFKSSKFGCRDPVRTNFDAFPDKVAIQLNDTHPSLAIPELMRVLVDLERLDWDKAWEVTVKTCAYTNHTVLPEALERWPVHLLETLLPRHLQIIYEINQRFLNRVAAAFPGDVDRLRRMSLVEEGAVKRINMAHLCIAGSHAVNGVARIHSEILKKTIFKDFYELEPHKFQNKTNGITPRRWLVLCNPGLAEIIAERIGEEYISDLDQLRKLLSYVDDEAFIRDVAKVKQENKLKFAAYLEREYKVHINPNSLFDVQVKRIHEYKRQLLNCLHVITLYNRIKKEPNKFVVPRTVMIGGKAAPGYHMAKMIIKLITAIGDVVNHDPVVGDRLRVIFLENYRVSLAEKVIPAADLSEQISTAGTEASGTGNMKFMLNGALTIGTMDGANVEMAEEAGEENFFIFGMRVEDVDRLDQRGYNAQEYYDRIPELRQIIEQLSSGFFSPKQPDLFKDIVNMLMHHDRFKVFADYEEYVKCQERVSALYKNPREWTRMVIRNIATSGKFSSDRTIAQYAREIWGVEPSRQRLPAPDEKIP

[2] = target: T1, Glycogen phosphorylase, muscle form; assay: Inhibition of rabbit muscle glycogen phosphorylase
[3] = target: T2, Glycogen phosphorylase, liver form (Homo sapiens, UniProt P06737); assay: Competitive inhibition of 6xHis-tagged human liver glycogen phosphorylase-a expressed in Escherichia coli BL21 Gold (DE3) assessed as release of inorganic phosphate using varying levels of glucose-1-phosphate and constant concentration of AMP and glycogen preincubated for 15 mins with AMP and glycogen followed by glucose-1-phosphate addition by Lineweaver-Burk plot method
T2 sequence (P06737 whole entry): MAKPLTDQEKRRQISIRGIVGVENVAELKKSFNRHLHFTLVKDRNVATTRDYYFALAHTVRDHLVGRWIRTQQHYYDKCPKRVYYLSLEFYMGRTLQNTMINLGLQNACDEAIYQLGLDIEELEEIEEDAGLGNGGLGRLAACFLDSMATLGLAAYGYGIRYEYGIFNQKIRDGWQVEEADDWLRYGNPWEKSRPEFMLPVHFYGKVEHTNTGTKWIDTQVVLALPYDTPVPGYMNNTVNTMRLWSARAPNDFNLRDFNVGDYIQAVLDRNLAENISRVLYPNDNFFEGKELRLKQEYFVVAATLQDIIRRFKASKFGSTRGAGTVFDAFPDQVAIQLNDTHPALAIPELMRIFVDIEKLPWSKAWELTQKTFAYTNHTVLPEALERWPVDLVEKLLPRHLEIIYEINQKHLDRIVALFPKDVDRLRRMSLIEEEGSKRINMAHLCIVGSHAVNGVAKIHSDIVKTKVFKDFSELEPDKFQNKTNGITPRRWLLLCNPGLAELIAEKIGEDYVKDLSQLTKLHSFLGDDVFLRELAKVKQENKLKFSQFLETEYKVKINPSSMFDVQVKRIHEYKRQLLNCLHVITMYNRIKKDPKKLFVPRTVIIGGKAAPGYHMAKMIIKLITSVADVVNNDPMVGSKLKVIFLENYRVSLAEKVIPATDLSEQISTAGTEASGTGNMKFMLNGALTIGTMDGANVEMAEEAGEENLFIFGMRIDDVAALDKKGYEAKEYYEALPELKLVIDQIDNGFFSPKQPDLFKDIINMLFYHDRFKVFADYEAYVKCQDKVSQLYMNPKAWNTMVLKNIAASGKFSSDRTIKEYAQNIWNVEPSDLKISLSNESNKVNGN

[4] = target: T1, Glycogen phosphorylase, muscle form; assay: Competitive inhibition of rabbit muscle glycogen phosphorylase-a in presence of varying levels of glucose-1-phosphate and constant concentration of glycogen and AMP preincubated for 15 mins with AMP and glycogen followed by glucose-1-phosphate addition by Lineweaver-Burk plot method
Method in brief: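 Rabbit muscle GPa at 3 μg/mL, 30 °C, synthesis direction. Medium: 30 mM imidazole/HCl pH 6.8, 60 mM KCl, 0.6 mM EDTA, 0.6 mM DTT, 0.2% glycogen. Enzyme–glycogen preincubated 15 min before Glc-1-P start. Samples at 1, 2, 3, 4 min quenched in SDS; phosphate measured at 850 nm. Ki derived from 1/v vs inhibitor concentration; three independent runs, mean ± SD.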

[5] = target: T1, Glycogen phosphorylase, muscle form; assay: Competitive inhibition of rabbit muscle glycogen phosphorylase-b in presence of varying levels of glucose-1-phosphate and constant concentration of glycogen and AMP preincubated for 15 mins with AMP and glycogen followed by glucose-1-phosphate addition by Lineweaver-Burk plot method
Method in brief: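 Rabbit skeletal muscle GPb, 3 μg/mL, at 30 °C in the glycogen-synthesis direction. Buffer: 30 mM imidazole/HCl pH 6.8, 60 mM KCl, 0.6 mM EDTA, 0.6 mM DTT, 0.2% glycogen, 1 mM AMP. Glc-1-P at 2, 3, 4, 6 or 10 mM, added after 15 min enzyme–glycogen preincubation. Pi read at 850 nm by molybdate method from 1–4 min samples. Ki from 1/v vs [inhibitor]; three independent experiments, mean ± SD.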

[6] = target: T3, Glycogen phosphorylase, muscle form (Oryctolagus cuniculus) (UniProt P00489); assay: Competitive inhibition of rabbit muscle glycogen phosphorylase-b at 625 uM in presence of varying levels of glucose-1-phosphate and constant concentration of glycogen and AMP preincubated for 15 mins with AMP and glycogen followed by glucose-1-phosphate addition by Lineweaver-Burk plot method
T3 sequence (whole entry): T1 sequence (P00489 whole entry)

[7] = target: T2, Glycogen phosphorylase, liver form; assay: Competitive inhibition of human liver glycogen phosphorylase-a assessed as release of inorganic phosphate using varying levels of glucose-1-phosphate and constant concentration of AMP and glycogen preincubated for 15 mins with AMP and glycogen followed by glucose-1-phosphate addition

Compound | Ki [3] [µM] | Ki [4] [µM] | Ki [5] [µM] | further results
O=c1[nH]c(=O)n([C@@H]2O[C@H](CO)[C@@H](O)[C@H](O)[C@H]2O)cc1F |  |  |  | Ki [1]: 5.5 to 7.9 µM
O[C@@H]1[C@@H](O)[C@H](c2nc(-c3ccc4ccccc4c3)n[nH]2)OC[C@H]1O |  |  |  | Ki [2]: 491 µM
N[C@@H]1[C@@H](O)[C@H](O)[C@@H](CO)O[C@H]1c1nc(-c2ccccc2)c[nH]1 | 2.73 | 3.11 | 2.67 | 
N[C@@H]1[C@@H](O)[C@H](O)[C@@H](CO)O[C@H]1c1nc(-c2ccc3ccccc3c2)c[nH]1 | 0.143 | 0.125 | 0.191 | 
O[C@@H]1[C@@H](O)[C@H](c2nc(-c3ccccc3)c[nH]2)OC[C@H]1O |  |  |  | Ki [2]: 800 µM
O[C@@H]1[C@@H](O)[C@H](c2nc(-c3ccc4ccccc4c3)c[nH]2)OC[C@H]1O |  |  |  | Ki [2]: 100 µM
N[C@@H]1[C@@H](O)[C@H](O)[C@@H](CO)O[C@H]1c1nc(-c2ccc3ccccc3c2)n[nH]1 | 7.6 | 5.3 | 4.8 | 
N[C@@H]1[C@@H](O)[C@H](O)[C@@H](CO)O[C@H]1c1nc2ccccc2[nH]1 |  |  | 107 | 
N[C@@H]1[C@@H](O)[C@H](O)[C@@H](CO)O[C@H]1n1cc(-c2ccc3ccccc3c2)nn1 |  |  | 354 | 
O=c1[nH]c(=O)n([C@@H]2O[C@H](CO)[C@@H](O)[C@@H](CO)[C@H]2O)cc1F |  |  |  | Ki [1]: 27.1 µM
N[C@@H]1[C@@H](O)[C@H](O)[C@@H](CO)O[C@H]1n1cc(-c2ccccc2)nn1 |  |  |  | inhibition [6]: inactive
OC[C@H]1O[C@@H](c2nnc(-c3ccccc3)[nH]2)[C@H](O)[C@@H](O)[C@@H]1O |  |  |  | Ki [7]: 1.35 µM
N[C@@H]1[C@@H](O)[C@H](O)[C@@H](CO)O[C@H]1c1nc(-c2ccccc2)n[nH]1 | 30.8 | 30.2 | 35.2 | 
